The test addresses Cystic fibrosis transmembrane conductance regulator (Homo sapiens, UniProt P13569, F508DEL). Briefly: Correction of defective trafficking of human deltaF508 mutant CFTR protein expressed in FRT epithelial cells coexpressing YFP-H148Q/I152L protein assessed as iodide influx for 16 to 20 hrs by fluorescence assay. In kind it is cell-based, Epithelial cell. The note with it: read-out: IC50 (the source's name). In outline:
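FRT cells stably coexpressing human ΔF508-CFTR and YFP-H148Q/I152L, grown 24 h at 37 °C (5% CO2), then exposed 16–20 h to compound at various concentrations; DMSO vehicle negative control and a bithiazole benzamide positive control. Washed, 20 min in PBS with forskolin 20 μM plus genistein 50 μM. YFP fluorescence (ex 500/em 535 nm) read 2 s baseline, then 12 s after iodide-substituted PBS addition. Influx rate came from exponential fit of final 11.5 s, extrapolated initial slope, normalized to background-subtracted initial fluorescence. EC50/Vmax came from four-parameter logistic fit.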
Sequence of Cystic fibrosis transmembrane conductance regulator (P13569 as listed by the source): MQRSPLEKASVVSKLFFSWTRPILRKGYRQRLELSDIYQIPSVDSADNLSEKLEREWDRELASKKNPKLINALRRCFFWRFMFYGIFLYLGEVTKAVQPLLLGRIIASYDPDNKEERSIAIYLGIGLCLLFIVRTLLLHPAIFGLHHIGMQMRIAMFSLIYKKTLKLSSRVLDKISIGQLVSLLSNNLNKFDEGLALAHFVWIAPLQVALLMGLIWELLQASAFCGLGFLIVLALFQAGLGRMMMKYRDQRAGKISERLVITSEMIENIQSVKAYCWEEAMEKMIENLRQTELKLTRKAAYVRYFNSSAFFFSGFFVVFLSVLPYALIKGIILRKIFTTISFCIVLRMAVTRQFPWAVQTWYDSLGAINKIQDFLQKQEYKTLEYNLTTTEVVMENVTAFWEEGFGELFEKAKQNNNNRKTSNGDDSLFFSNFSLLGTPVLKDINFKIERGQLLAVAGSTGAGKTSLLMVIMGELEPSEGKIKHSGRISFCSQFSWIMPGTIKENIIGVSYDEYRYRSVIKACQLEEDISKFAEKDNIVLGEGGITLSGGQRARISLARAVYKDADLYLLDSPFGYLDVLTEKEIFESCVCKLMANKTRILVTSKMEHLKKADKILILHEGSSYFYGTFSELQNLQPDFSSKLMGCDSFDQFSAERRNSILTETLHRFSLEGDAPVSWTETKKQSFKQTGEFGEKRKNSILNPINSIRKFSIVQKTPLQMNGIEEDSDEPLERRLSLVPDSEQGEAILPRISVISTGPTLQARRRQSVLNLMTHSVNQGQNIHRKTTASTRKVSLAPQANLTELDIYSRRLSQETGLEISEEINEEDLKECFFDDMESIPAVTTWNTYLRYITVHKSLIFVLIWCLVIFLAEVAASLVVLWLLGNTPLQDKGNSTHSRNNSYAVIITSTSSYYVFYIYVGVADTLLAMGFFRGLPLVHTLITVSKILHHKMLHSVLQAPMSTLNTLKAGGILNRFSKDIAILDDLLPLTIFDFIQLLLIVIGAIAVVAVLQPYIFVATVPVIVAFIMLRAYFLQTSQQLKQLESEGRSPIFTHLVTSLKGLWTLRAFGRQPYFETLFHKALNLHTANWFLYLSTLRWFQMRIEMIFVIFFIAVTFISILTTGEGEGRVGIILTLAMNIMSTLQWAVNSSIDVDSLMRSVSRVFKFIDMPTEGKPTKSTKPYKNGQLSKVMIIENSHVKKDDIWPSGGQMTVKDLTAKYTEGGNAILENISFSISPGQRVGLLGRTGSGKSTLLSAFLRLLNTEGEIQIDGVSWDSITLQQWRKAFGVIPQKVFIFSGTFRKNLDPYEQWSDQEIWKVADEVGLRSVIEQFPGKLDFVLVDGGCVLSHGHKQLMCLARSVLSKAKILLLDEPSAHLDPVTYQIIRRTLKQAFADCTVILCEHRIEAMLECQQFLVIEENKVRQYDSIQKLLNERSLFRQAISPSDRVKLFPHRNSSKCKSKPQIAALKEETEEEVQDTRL
Take `COc1ccc(Cl)cc1Nc1nc(-c2sc(NC(=O)c3ccccc3)nc2C)cs1`: the EC50 is 6 µM. Consider `COc1ccc(Cl)cc1Nc1nc2c(s1)CCCc1nc(N)sc1-2`, for which the EC50 came to 11 µM.

Regarding `COc1ccc(Cl)cc1Nc1nc2c(s1)CCCc1nc(NC(=O)C3CC3)sc1-2`, the EC50 turned out to be 8.9 µM. The same measure for `COc1ccc(Cl)cc1Nc1nc2c(s1)CCCc1nc(NC(=O)C(C)C)sc1-2`: 5.8 µM.

For `CCC(C)C(=O)Nc1nc2c(s1)-c1nc(Nc3cc(Cl)ccc3OC)sc1CCC2` (stereo not drawn), the EC50 was determined as 6.6 µM. The same measure for `COC(=O)CCC(=O)Nc1nc2c(s1)-c1nc(Nc3cc(Cl)ccc3OC)sc1CCC2`: 8.8 µM. For `COc1ccc(Cl)cc1Nc1nc2c(s1)CCCc1nc(NC(=O)c3ccno3)sc1-2`, the EC50 came to 4.8 µM. The same measure for `COc1ccc(Cl)cc1Nc1nc2c(s1)CCCCc1nc(N)sc1-2`: 9.2 µM; for `COc1ccc(Cl)cc1Nc1nc2c(s1)CCCCc1nc(NC(=O)C(C)(C)C)sc1-2`: 4.1 µM. The same measure for `COc1ccc(Cl)cc1Nc1nc2c(s1)CCCCc1nc(NC(=O)C3CC3)sc1-2`: 4.5 µM. Take `COc1ccc(Cl)cc1Nc1nc2c(s1)CCCCc1nc(NC(=O)C(C)C)sc1-2`: the EC50 came out at 8.7 µM.

Regarding `CCC(C)C(=O)Nc1nc2c(s1)-c1nc(Nc3cc(Cl)ccc3OC)sc1CCCC2` (stereo not drawn), the EC50 amounted to 2.9 µM. For the compound `COC(=O)CCC(=O)Nc1nc2c(s1)-c1nc(Nc3cc(Cl)ccc3OC)sc1CCCC2`, the EC50 turned out to be 8.3 µM. The same measure for `COc1ccc(Cl)cc1Nc1nc2c(s1)CCCCc1nc(NC(=O)c3ccno3)sc1-2`: 6.6 µM. The same measure for `CN(C)c1ccc(Cl)cc1Nc1nc2c(s1)CCCc1nc(NC(=O)C(C)(C)C)sc1-2`: 6.9 µM.

As for `Cc1cccnc1Nc1nc2c(s1)CCCc1nc(NC(=O)C(C)(C)C)sc1-2`, the EC50 is 7.2 µM.

For `CN(C)c1cccc(Nc2nc3c(s2)CCCc2nc(NC(=O)C(C)(C)C)sc2-3)c1`, the EC50 was 2.2 µM. For `COc1ccc([N+](=O)[O-])cc1Nc1nc2c(s1)CCCc1nc(NC(=O)C(C)(C)C)sc1-2`, the EC50 is 3.6 µM. The same measure for `CN(C)c1ccc(Cl)cc1Nc1nc2c(s1)CCCCc1nc(NC(=O)C(C)(C)C)sc1-2`: 2.1 µM. The same measure for `Cc1cccnc1Nc1nc2c(s1)CCCCc1nc(NC(=O)C(C)(C)C)sc1-2`: 5.2 µM; for `CN(C)c1cccc(Nc2nc3c(s2)CCCCc2nc(NC(=O)C(C)(C)C)sc2-3)c1`: 5.2 µM; for `COc1ccc([N+](=O)[O-])cc1Nc1nc2c(s1)CCCCc1nc(NC(=O)C(C)(C)C)sc1-2`: 0.9 µM.

As for `COc1ccc(Cl)cc1Nc1nc2c(s1)CCCc1nc(NC(=O)C(C)(C)C)sc1-2`, the EC50 turned out to be 2.3 µM.

The values are drawn from ChEMBL document CHEMBL3352726, “Constrained bithiazoles: small molecule correctors of defective ΔF508-CFTR protein trafficking” (J Med Chem, 2014).
